Shown are actives, neighbours in structure and some others; about 2% of the full set was active somewhere.
Xi reactivation: X-chromosome reactivation activator; XiGFP mouse fibroblasts, % GFP-positive cells imaging, 3 d; cells co-treated with 5-aza-dC sensitizer; scaled so ellipticine positive control = 100%; activation, % at 7.58 µM; 0.055% of 360,000 active;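 active = mean normalized replicate activation at least 10% and every replicate at or above 10%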;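 also: 0% = median of on-plate neutral control wells and 100% = ellipticine 6 µM median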
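Schedule: 3 d treatment, 15 min room-temperature fixation; system: 68-5-11 XiGFP fibroblast line; buffer or medium: DMEM plus 5-aza-dC sensitizer; control set: ellipticine 6 µM positive control; compound: one concentration, pinned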
TROY signal inh: inhibitors of TROY-dependent NF-kB signaling. inhibition, % at 10 µM. 0.98% of 360,000 active. Q293 LMP1-TROYcd NF-kB luciferase reporter, 4 h;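 active = compounds whose plate-normalised and pattern-corrected inhibition of the luciferase reporter signal at the single screening dose is 50% or more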
CaV13 FRET inh: Disruptors of the CACNA1D IQ motif to Ca2+-dependent inactivation inhibitor domain association, primary screening, Förster resonance energy transfer in intact living …. HEK cells, CFP/YFP FRET ICDI-IQ, plate reader, 10 min; percent FRET-ratio fall versus neutral wells. inhibition, % at 12.3 µM. 0.098% of 340,000 active. AID 743397;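 active = mean replicate inhibition of at least 30% and at least 1% of replicates passing that level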;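 also: 0% = median of the neutral control wells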
LGR2 inh: inhibitors of bursicon-induced Drosophila LGR2 receptor cAMP signaling; HEK293 LGR2, CRE-luciferase, bursicon-stimulated, 4 h; inhibition, % at 9.99 µM; 0.35% of 380,000 active;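 active = drop in luminescence signal, shown as inhibition above about 50% in the replicate tests, limit read from the data, passing the limit was not always enough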;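 also: agonist challenge used bursicon conditioned medium at about half maximal strength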
TWEAK Fn14 block: TWEAK-Fn14 signaling inhibition; TWEAK-stimulated Fn14 reporter cells, luciferase luminescence, 8 h; inhibition, % at 10 µM; 2% of 360,000 active; in the data active = inhibition above about 50%
* marks the source's active call; other numbers are inactive results; nt = no result given.

SMILES	Xi reactivation	TROY signal inh	CaV13 FRET inh	LGR2 inh	TWEAK Fn14 block
COc1cccc(NC(=O)Nc2ccc3c(c2)C(=O)N(C)C[C@@H](OC)[C@@H](C)CN(CC2CC2)[C@H](C)CO3)c1	0	nt	nt	-9	nt
COc1ccc(C(=O)Nc2ccc(Cl)c(S(=O)(=O)Nc3ccccc3OC)c2)cc1	0	53*	-5	11	81*
CCSc1n[nH]c2nc3c(c(=O)n12)C1(CCCCC1)Cc1ccccc1-3	0	52*	4	13	-8
COc1ccccc1NC(=O)COC(=O)c1cc2ccccc2cc1O	0	-4	-5	-7	-32
COc1ccc(-c2ccc(C(=O)Nc3cccc(NS(C)(=O)=O)c3)c3occc23)c(C)c1	0	43	-4	3	59*
COc1ccccc1S(=O)(=O)N[C@@H]1CC[C@@H](CCNC(=O)C2CC2)O[C@@H]1CO	1	nt	nt	-17	nt
C[C@@H]1CN([C@H](C)CO)S(=O)(=O)c2ccc(C#CC(C)(C)O)cc2O[C@@H]1CN(C)Cc1ccc(-c2ccccc2)cc1	0	nt	nt	29	nt
CN(C)CCC(=O)N1C/C(=C/c2ccccc2)C(=O)/C(=C\c2ccccc2)C1	0	59*	-6	102*	103*
O=C(Nc1ccc(-c2cn3ccsc3n2)cc1)c1ccc(F)c(S(=O)(=O)N2CCOCC2)c1	nt	40	-3	nt	59*
CN1/C(=C\C(=O)c2cncc(Br)c2)C(C)(C)c2ccccc21	0	16	-27	-4	56*
C[C@H](CO)N1C[C@H](C)[C@@H](CN(C)C(=O)Cc2ccccc2)Oc2cc(C#Cc3ccccc3F)ccc2S1(=O)=O	0	nt	nt	18	nt
CC(=O)c1ccc(NC(=S)Nc2cccc3cnccc23)cc1	0	34	-6	12	60*
N#C[C@@H]1[C@@H](c2ccc(C#Cc3ccccc3F)cc2)[C@@H](CO)N1C(=O)C1CCCC1	0	nt	nt	nt	nt
N/C(=N\OC(=O)c1ccc(Cl)cc1Cl)c1ccccc1	nt	63*	-5	nt	91*
COc1ccc(NC(=O)N(C)C[C@H]2OCCCC[C@H](C)Oc3ccc(NS(=O)(=O)c4ccc(Cl)cc4)cc3C(=O)N([C@H](C)CO)C[C@@H]2C)cc1	0	nt	nt	5	nt
C[C@@H]1CN([C@H](C)CO)C(=O)c2cc(NC(=O)CCC(F)(F)F)ccc2O[C@@H](C)CCCCO[C@@H]1CN(C)C(=O)CCC(F)(F)F	0	nt	nt	-11	nt
C[C@@H]1CN([C@@H](C)CO)C(=O)Cc2cc(NC(=O)NC3CCCCC3)ccc2O[C@H]1CN(C)S(C)(=O)=O	0	nt	nt	-16	nt
COc1ccccc1NC(=O)Nc1ccc(Cl)c(S(=O)(=O)Nc2ccccc2OC)c1	0	13	-2	4	30
Cc1ccc(OCC(=O)c2c(O)c3ccccc3oc2=O)cc1C	nt	62*	nt	nt	7
Cc1sc2ncnc(NCC3CCCO3)c2c1C (configuration not stated)	nt	9	-6	3	12
O=C1C=C(NC2=CC3OC(c4ccccc4)OCC3OC2=O)CCC1 (configuration not stated)	0	8	-4	59*	71*
COc1cc(OC)c(-c2c3cc(O)c(=O)cc-3oc3cc(O)c(O)cc23)cc1OC	0	8	-5	25	62*
COc1ccc(-c2nsc3c(N4CCCCC4)ncnc23)cc1	nt	80*	-3	nt	102*
N#Cc1c([N+](=O)[O-])cc([N+](=O)[O-])cc1S(=O)(=O)Cc1ccccc1	1	52*	-7	7	43
Cc1ccc(C(=O)/C=C/Nc2ccccn2)cc1	nt	47	nt	nt	102*
SMILES	Xi reactivation	TROY signal inh	CaV13 FRET inh	LGR2 inh	TWEAK Fn14 block
CC(C)NC(=O)N1C[C@H]2[C@@H](c3ccccc31)[C@@H](CO)N2C(=O)c1ccc(F)cc1	1	nt	nt	-9	nt
Cn1cc(/C=C/c2cc[n+](C)cc2)c2cc(Cl)ccc21	49*	3	-27	12	-2
COc1ccc(NC(=O)c2ccccn2)cc1	nt	57*	nt	nt	84*
O=C(CCN1C(=O)/C(=C/c2ccc3c(c2)OCO3)SC1=S)Nc1cccc(C(=O)O)c1	0	-51	-6	-5	-9
O=C(NC1CCCCC1)c1sc(=S)n2c1[nH]c(=O)c1ccccc12	nt	60*	-4	nt	-12
Cc1ccc([N+](=O)[O-])cc1Nc1nc(N2CCCC2)nc(N2CCCC2)n1	0	-6	-21	7	52*
COc1ccc2nc(SCCOC(=O)Nc3ccc(Cl)cc3)nc(C)c2c1	0	35	-5	-4	51*
C[C@@H]1CN([C@@H](C)CO)C(=O)c2cc(N(C)C)ccc2O[C@@H]1CN(C)Cc1ccc(C(=O)O)cc1	0	nt	nt	-9	nt
O=C(C[C@H]1CC[C@H](NC(=O)Cc2ccccn2)[C@@H](CO)O1)NCCc1ccncc1	1	nt	nt	2	nt

Assay outcomes: PubChem BioAssay, several laboratories
